The source made the active and inactive calls. The calls are words filed in the database; no cut-off is given here.
Key:
Type in all cases: functional, organism-based
[1] = test system: Human immunodeficiency virus 1; assay: Antiviral activity against HIV-1 JRFL infected in HEK293T cells coexpressing firefly luciferase gene incubated for 1 hr; details: Human immunodeficiency virus 1, JRFL, HEK-293T
[2] = test system: Human immunodeficiency virus 1; assay: Antiviral activity against HIV-1 JRFL assessed as inhibition of viral growth; details: Human immunodeficiency virus 1, JRFL
How it was run: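 IC50 against JRFL measured in triplicate. Where more than one triplicate experiment was run, the value is the mean IC50 with SEM and N triplicates.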

[3] = test system: Amphotropic murine leukemia virus; assay: Antiviral activity against A-MLV assessed as inhibition of viral growth
How it was run: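 Control virus pseudotyped with amphotropic MLV Env, tested at concentrations up to 100 μM.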

[4] = test system: Human immunodeficiency virus 1; assay: Antiviral activity against HIV-1 CH58TF infected in primary CD4 T cells isolated from PBMC assessed as antibody dependent cellular toxicity (ADCC) by measuring killing of p24+ infected cells at 50 uM FACS-based ADCC assay; details: T cell
How it was run: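 CH58TF-infected (48 h) primary CD4 T cells from PBMC served as targets in a FACS-based ADCC assay. Plasma from 3 HIV-1-infected individuals at 1:1000, with 50 μM compound or DMSO vehicle. Read-out is killing of p24+ infected cells. Mean ± SEM.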

[5] = test system: Human immunodeficiency virus 1; assay: Antiviral activity against HIV-1 CH58TF infected in primary CD4 T cells isolated from PBMC assessed as antibody dependent cellular toxicity (ADCC) at 50 uM by cell surface staining based assay
How it was run: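 Primary CD4 T cells from PBMC infected with HIV-1 CH58TF for 48 h, then surface-stained with 1:1000 HIV+ plasma (n = 3) plus 50 μM compound or DMSO vehicle. Bound IgG detected with Alexa Fluor 647 anti-human IgG secondary by flow cytometry. Mean ± SEM.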

[6] = test system: Amphotropic murine leukemia virus; assay: Antiviral activity against A-MLV infected in HEK293T cells coexpressing firefly luciferase gene incubated for 1 hr; details: HEK-293T
[7] = test system: Human immunodeficiency virus 1; assay: Antiviral activity against HIV-1 JRFL infected in primary CD4 T cells isolated from PBMC assessed as antibody dependent cellular toxicity (ADCC) at 50 uM by cell surface staining based assay

N#CC1CCN(Cc2ccc3c(c2)C[C@H](CNC(=N)N)[C@H]3NC(=O)C(=O)Nc2ccc(Cl)c(F)c2)CC1
IC50 [1]: 60.7 µM

N=C(N)NC[C@H]1Cc2cc(CN3CCC[C@H](C(=O)O)C3)ccc2[C@@H]1NC(=O)C(=O)Nc1ccc(Cl)c(F)c1
IC50 [1]: 60 µM

N=C(N)NC[C@H]1Cc2cc(CN3CC[C@H](N)C3)ccc2[C@@H]1NC(=O)C(=O)Nc1ccc(Cl)c(F)c1
IC50 [1]: 10.1 µM

CNCc1ccc2c(c1)C[C@H](CNC(=N)N)[C@H]2NC(=O)C(=O)Nc1ccc(Cl)c(F)c1
IC50 [2]: 9.6 µM
IC50 [3]: > 100 µM

N=C(N)NC[C@H]1Cc2cc(CN3CC[C@H](O)C3)ccc2[C@@H]1NC(=O)C(=O)Nc1ccc(Cl)c(F)c1
IC50 [1]: 9.2 µM
Activity [4]: Active
Activity [5]: Active

N=C(N)NC[C@H]1Cc2cc(CN3CCC[C@@H]3CO)ccc2[C@@H]1NC(=O)C(=O)Nc1ccc(Cl)c(F)c1
IC50 [1]: 11.1 µM
Activity [4]: Active
Activity [5]: Active

N=C(N)NC[C@H]1Cc2cc(CN3CCCCC3)ccc2[C@@H]1NC(=O)C(=O)Nc1ccc(Cl)c(F)c1
IC50 [1]: 5.5 µM
IC50 [6]: > 100 µM

N=C(N)NC[C@H]1Cc2ccccc2[C@@H]1NC(=O)C(=O)Nc1ccc(Cl)c(F)c1
IC50 [2]: 66.8 µM

N=C(N)NC[C@H]1Cc2cc(CN3CCCC3)ccc2[C@@H]1NC(=O)C(=O)Nc1ccc(Cl)c(F)c1
IC50 [1]: 4 µM
IC50 [6]: > 100 µM
Activity [4]: Active
Activity [5]: Active

N=C(N)NC[C@H]1Cc2cc(CN3CC[C@@H](N)C3)ccc2[C@@H]1NC(=O)C(=O)Nc1ccc(Cl)c(F)c1
IC50 [1]: 14 µM

N=C(N)NC[C@H]1Cc2cc(CN3CC[C@@H](O)C3)ccc2[C@@H]1NC(=O)C(=O)Nc1ccc(Cl)c(F)c1
IC50 [1]: 10.2 µM
Activity [4]: Active
Activity [5]: Active

N=C(N)NC[C@H]1Cc2cc(CN3CCC[C@H]3CO)ccc2[C@@H]1NC(=O)C(=O)Nc1ccc(Cl)c(F)c1
IC50 [1]: 13.5 µM
Activity [4]: Active
Activity [5]: Active

N=C(N)NC[C@H]1Cc2cc(CN3CCC(C(N)=O)CC3)ccc2[C@@H]1NC(=O)C(=O)Nc1ccc(Cl)c(F)c1
IC50 [1]: 33 µM

N=C(N)NC[C@H]1Cc2cc(CN3CCC[C@@H]3C(=O)O)ccc2[C@@H]1NC(=O)C(=O)Nc1ccc(Cl)c(F)c1
IC50 [1]: 32.4 µM

COC(=O)[C@@H]1C[C@@H](O)CN1Cc1ccc2c(c1)C[C@H](CNC(=N)N)[C@H]2NC(=O)C(=O)Nc1ccc(Cl)c(F)c1
IC50 [1]: 6.4 µM
Activity [4]: inactive
Activity [5]: Active
Activity [7]: inactive

N=C(N)NC[C@H]1Cc2cc(CN3CCN(c4ccc(F)cc4F)CC3)ccc2[C@@H]1NC(=O)C(=O)Nc1ccc(Cl)c(F)c1
IC50 [1]: 50 µM

N=C(N)NC[C@H]1Cc2cc(CN3CCC[C@H]3C(N)=O)ccc2[C@@H]1NC(=O)C(=O)Nc1ccc(Cl)c(F)c1
IC50 [1]: 12 µM
Activity [4]: Active
Activity [5]: Active

N=C(N)NC[C@H]1Cc2cc(CN3CCNCC3)ccc2[C@@H]1NC(=O)C(=O)Nc1ccc(Cl)c(F)c1
IC50 [1]: 4 µM
IC50 [6]: > 100 µM
Activity [4]: Active
Activity [5]: Active

N=C(N)NC[C@H]1Cc2cc(CN3CCC[C@H]3C(=O)O)ccc2[C@@H]1NC(=O)C(=O)Nc1ccc(Cl)c(F)c1
IC50 [1]: 45.1 µM

N=C(N)NC[C@H]1Cc2cc(CN[C@H]3CNC[C@@H]3O)ccc2[C@@H]1NC(=O)C(=O)Nc1ccc(Cl)c(F)c1
IC50 [1]: 7.5 µM
Activity [4]: Active
Activity [5]: Active

Source: ChEMBL document CHEMBL5223159, “Structural and Functional Characterization of Indane-Core CD4-Mimetic Compounds Substituted with Heterocyclic Amines” (ACS Med Chem Lett, 2023)
